Measured values published in ChEMBL document CHEMBL4689842, “EUbOPEN Chemogenomics Library wave 1” (2021).

System: U2OS
Assay: Multiplex assay against U2OS
Type: toxicity, cell-based
Conditions: human
How it was run: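 At seeding, live cells were stained with Hoechst33342, BioTracker Green Microtubule Cytoskeleton Dye, MitoTracker Red and Annexin V Alexa Fluor 680. After compound addition they were imaged on a CQ1 microscope at 37°C and 5% CO2, and CellPathfinder machine-learning gating sorted them into Hoechst high-intensity objects or normal cells, with normal cells further split into healthy, pyknosed or fragmented nuclei and pyknosed cells into mitotic or apoptotic. Tubulin, mitochondrial-mass and membrane-permeability phenotypes are given as per cents of cells with healthy nuclei.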

[1] = 12 h, 1 µM, compound concentration 1 uM, replicate 1
[2] = 12 h, 1 µM, compound concentration 1 uM, replicate 2
[3] = 12 h, 10 µM, compound concentration 10 uM, replicate 1
[4] = 12 h, 10 µM, compound concentration 10 uM, replicate 2
[5] = 24 h, 1 µM, compound concentration 1 uM, replicate 1
[6] = 24 h, 1 µM, compound concentration 1 uM, replicate 2
[7] = 24 h, 10 µM, compound concentration 10 uM, replicate 1
[8] = 24 h, 10 µM, compound concentration 10 uM, replicate 2
[9] = 48 h, 1 µM, compound concentration 1 uM, replicate 1
[10] = 48 h, 1 µM, compound concentration 1 uM, replicate 2
[11] = 48 h, 10 µM, compound concentration 10 uM, replicate 1
[12] = 48 h, 10 µM, compound concentration 10 uM, replicate 2

CCn1c(=O)c(-c2ccc(-c3cncs3)cc2Cl)cc2cnc(Nc3ccc(N4CCN(C)CC4)cc3)nc21
Population Apoptotic (%) [1]: 57% | Population Fragmented Nuclei (%) [1]: 11% | Population Healthy Nuclei (%) [1]: 77% | Population Hoechst High Intensity Objects (%) [1]: 7% | Population Membrane Permeable-Phenotype (%) [1]: 11% | Population Mitochondria Different-Phenotype (%) [1]: 11% | Population Mitotic Cells (%) [1]: 42% | Population Normal (%) [1]: 92% | Population Pyknosed Nuclei (%) [1]: 11% | Population Tubulin-Different-Phenotype (%) [1]: 7% | Total Cell Count [1]: 162 | Population Apoptotic (%) [2]: 75% | Population Fragmented Nuclei (%) [2]: 9% | Population Healthy Nuclei (%) [2]: 78% | Population Membrane Permeable-Phenotype (%) [2]: 3% | Population Mitochondria Different-Phenotype (%) [2]: 17% | Population Mitotic Cells (%) [2]: 25% | Population Tubulin-Different-Phenotype (%) [2]: 19% | Total Cell Count [2]: 76 | Population Apoptotic (%) [3]: 84% | Population Fragmented Nuclei (%) [3]: 40% | Population Healthy Nuclei (%) [3]: 5% | Population Hoechst High Intensity Objects (%) [3]: 77% | Population Membrane Permeable-Phenotype (%) [3]: 38% | Population Mitochondria Different-Phenotype (%) [3]: 53% | Population Mitotic Cells (%) [3]: 15% | Population Normal (%) [3]: 22% | Population Pyknosed Nuclei (%) [3]: 54% | Population Tubulin-Different-Phenotype (%) [3]: 84% | Total Cell Count [3]: 177 | Population Apoptotic (%) [4]: 11% | Population Fragmented Nuclei (%) [4]: 8% | Population Healthy Nuclei (%) [4]: 79% | Population Hoechst High Intensity Objects (%) [4]: 4% | Population Membrane Permeable-Phenotype (%) [4]: 5% | Population Mitochondria Different-Phenotype (%) [4]: 29% | Population Mitotic Cells (%) [4]: 88% | Population Normal (%) [4]: 96% | Population Pyknosed Nuclei (%) [4]: 12% | Population Tubulin-Different-Phenotype (%) [4]: 15% | Total Cell Count [4]: 77 | Population Apoptotic (%) [5]: 38% | Population Fragmented Nuclei (%) [5]: 10% | Population Healthy Nuclei (%) [5]: 78% | Population Hoechst High Intensity Objects (%) [5]: 4% | Population Membrane Permeable-Phenotype (%) [5]: 6% | Population Mitochondria Different-Phenotype (%) [5]: 6% | Population Mitotic Cells (%) [5]: 61% | Population Normal (%) [5]: 95% | Population Pyknosed Nuclei (%) [5]: 10% | Population Tubulin-Different-Phenotype (%) [5]: 7% | Total Cell Count [5]: 161 | Population Apoptotic (%) [6]: 46% | Population Fragmented Nuclei (%) [6]: 15% | Population Healthy Nuclei (%) [6]: 68% | Population Membrane Permeable-Phenotype (%) [6]: 1% | Population Mitochondria Different-Phenotype (%) [6]: 5% | Population Mitotic Cells (%) [6]: 53% | Population Pyknosed Nuclei (%) [6]: 16% | Population Tubulin-Different-Phenotype (%) [6]: 20% | Total Cell Count [6]: 74 | Population Apoptotic (%) [7]: 97% | Population Fragmented Nuclei (%) [7]: 30% | Population Healthy Nuclei (%) [7]: 0% | Population Hoechst High Intensity Objects (%) [7]: 78% | Population Membrane Permeable-Phenotype (%) [7]: 100% | Population Mitochondria Different-Phenotype (%) [7]: 100% | Population Mitotic Cells (%) [7]: 2% | Population Normal (%) [7]: 21% | Population Pyknosed Nuclei (%) [7]: 69% | Population Tubulin-Different-Phenotype (%) [7]: 100% | Total Cell Count [7]: 212 | Population Apoptotic (%) [8]: 27% | Population Fragmented Nuclei (%) [8]: 14% | Population Healthy Nuclei (%) [8]: 71% | Population Hoechst High Intensity Objects (%) [8]: 3% | Population Membrane Permeable-Phenotype (%) [8]: 7% | Population Mitochondria Different-Phenotype (%) [8]: 23% | Population Mitotic Cells (%) [8]: 72% | Population Normal (%) [8]: 96% | Population Pyknosed Nuclei (%) [8]: 14% | Population Tubulin-Different-Phenotype (%) [8]: 8% | Total Cell Count [8]: 83 | Population Apoptotic (%) [9]: 60% | Population Fragmented Nuclei (%) [9]: 6% | Population Healthy Nuclei (%) [9]: 85% | Population Hoechst High Intensity Objects (%) [9]: 3% | Population Membrane Permeable-Phenotype (%) [9]: 3% | Population Mitochondria Different-Phenotype (%) [9]: 9% | Population Mitotic Cells (%) [9]: 40% | Population Normal (%) [9]: 96% | Population Pyknosed Nuclei (%) [9]: 8% | Population Tubulin-Different-Phenotype (%) [9]: 9% | Total Cell Count [9]: 186 | Population Apoptotic (%) [10]: 50% | Population Fragmented Nuclei (%) [10]: 8% | Population Healthy Nuclei (%) [10]: 79% | Population Hoechst High Intensity Objects (%) [10]: 8% | Population Membrane Permeable-Phenotype (%) [10]: 7% | Population Mitochondria Different-Phenotype (%) [10]: 20% | Population Mitotic Cells (%) [10]: 50% | Population Normal (%) [10]: 92% | Population Pyknosed Nuclei (%) [10]: 12% | Population Tubulin-Different-Phenotype (%) [10]: 23% | Total Cell Count [10]: 105 | Population Apoptotic (%) [11]: 93% | Population Fragmented Nuclei (%) [11]: 31% | Population Healthy Nuclei (%) [11]: 0% | Population Hoechst High Intensity Objects (%) [11]: 80% | Population Membrane Permeable-Phenotype (%) [11]: 25% | Population Mitochondria Different-Phenotype (%) [11]: 25% | Population Mitotic Cells (%) [11]: 6% | Population Normal (%) [11]: 19% | Population Pyknosed Nuclei (%) [11]: 67% | Population Tubulin-Different-Phenotype (%) [11]: 50% | Total Cell Count [11]: 321 | Population Apoptotic (%) [12]: 57% | Population Fragmented Nuclei (%) [12]: 16% | Population Healthy Nuclei (%) [12]: 70% | Population Hoechst High Intensity Objects (%) [12]: 3% | Population Membrane Permeable-Phenotype (%) [12]: 16% | Population Mitochondria Different-Phenotype (%) [12]: 24% | Population Mitotic Cells (%) [12]: 42% | Population Normal (%) [12]: 96% | Population Pyknosed Nuclei (%) [12]: 13% | Population Tubulin-Different-Phenotype (%) [12]: 18% | Total Cell Count [12]: 125
